Measured values pooled from the literature.
Compare with care: the assays were run in different laboratories.
Target: Mitogen-activated protein kinase 3 (MAPK3, Homo sapiens, UniProt P27361)

For `COc1cc(Nc2ncc(F)c(Nc3ccc4c(n3)NC(=O)C(C)(C)O4)n2)cc(OC)c1OC`, the inhibition was 0% (binding; competition with immobilised ligand; 10 µM).
`CC(C)(C)c1cc(C=C(C#N)C#N)cc(Br)c1O` gave a remaining activity of 105% (enzyme activity; inhibitor; 0.5 µM).
The remaining binding of `Cn1cncc1[C@@](O)(COc1ccc(C#N)cc1-c1ccc(OC(F)(F)F)cc1)c1ccc(C#N)cc1` is reported as 83% (cell-free assay; competition with immobilised ligand; 1 µM).
`C[C@@H](O)[C@H](N)C(=O)N1CCC[C@H]1C(=O)N1CCC[C@H]1C(=O)N[C@H](C(N)=O)[C@@H](C)O` gave an inhibition of 3% (enzyme activity; inhibitor; 30 µM).
For `Cn1cc(-c2cc(F)cc(N3CCn4c(cc5c4CCCC5)C3=O)c2CO)cc(Nc2ccc(N3CCN(C4COC4)CC3)cn2)c1=O`, the inhibition was 14% (enzyme activity; inhibitor; 0.1 µM).
The remaining binding of `Cc1nn(C)cc1-c1nc2c(N3CCN(Cc4ccc(Cl)cc4)CC3)c(Cl)cnc2[nH]1` is reported as 100% (binding; competition with immobilised ligand; 1 µM).
`COc1ncccc1-c1cnn2ccc(N3CCN(C(=O)OC(C)C)CC3)nc12` gave a remaining binding of 100% (binding; competition with immobilised ligand; 1 µM).
`CN[C@@]1(c2ccccc2Cl)CCCCC1=O` gave an inhibition of -4% (enzyme activity; inhibitor; 30 µM).
With `N#CC1(c2ccccn2)CCN(Cc2cc(C(=O)O)c(=O)n3ccccc23)CC1` the remaining binding was 100% (cell-free assay; competition with immobilised ligand; 1 µM).
`O=c1[nH]c2ccccc2n1C1CCN(Cc2ccc(-c3[nH]c4cc5ncnc5cc4nc3-c3ccccc3)cc2)CC1` gave a remaining signal of 118% (cell-free assay; 0.5 µM).
`Nc1ncc(-c2nc(N3CCOCC3)nc(N3CCOCC3)n2)c(C(F)F)n1` has a remaining binding of 89% (binding; competition with immobilised ligand; 10 µM).
